From ChEMBL document CHEMBL4732028, “Structural modifications that increase gut restriction of bile acid derivatives” (RSC Med Chem, 2021)
Activity calls are given as the source filed them. The calls are words filed in the database; no cut-off is given here.

Key:
[1] = molecular target: T1, G-protein coupled bile acid receptor 1 (Homo sapiens, UniProt Q8TDU6); experiment: Agonist activity at recombinant human TGR5 expressed in CHO cells assessed as increase in cAMP accumulation after 30 mins by TR-FRET assay; format: functional, cell-based
T1 sequence (Q8TDU6 whole entry): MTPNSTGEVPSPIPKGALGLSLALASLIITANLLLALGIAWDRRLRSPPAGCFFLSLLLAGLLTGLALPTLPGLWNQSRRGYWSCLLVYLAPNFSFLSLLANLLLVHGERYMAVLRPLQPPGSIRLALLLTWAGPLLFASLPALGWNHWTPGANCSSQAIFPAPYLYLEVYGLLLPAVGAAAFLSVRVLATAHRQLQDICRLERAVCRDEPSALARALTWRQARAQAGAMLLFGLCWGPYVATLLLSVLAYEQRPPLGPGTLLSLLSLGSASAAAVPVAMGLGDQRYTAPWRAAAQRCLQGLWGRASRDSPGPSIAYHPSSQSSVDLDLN

[2] = Drug recovery in C57BL/6 mouse feces at 5 mg/kg, po measured after 24 hrs by LC-MS/MS analysis; format: ADME, organism-based; details: read-out: Drug recovery
[3] = AUC in C57BL/6 mouse at 5 mg/kg, po measured up to 120 mins by LC-MS/MS analysis; format: ADME, organism-based; set-up: route oral, dose 5 mg/kg, time <=120; details: in vivo
[4] = system: Clostridioides difficile; experiment: Inhibition of TCA-induced Clostridioides difficile RPRE2 spore germination at 200 uM measured once every minute for 20 mins by microplate reader analysis; format: functional
Method in brief: (§1)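 Germination of C. difficile spores was induced with 2000 μM taurocholate (TCA), and test compound was added to inhibit it.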

[5] = Apparent permeability of the compound across apical to basolateral side in human Caco-2 cells; format: ADME, cell-based
[6] = Apparent permeability of the compound across basolateral to apical side in human Caco-2 cells; format: ADME, cell-based
[7] = system: HEK293; experiment: Cytotoxicity against human HEK293 cells at 10 uM; format: cell-based; details: hek293, 10 µM
[8] = molecular target: T2, Bile acid receptor (Homo sapiens) (UniProt Q96RI1); experiment: Agonist activity at FXR (unknown origin)
T2 sequence (whole entry): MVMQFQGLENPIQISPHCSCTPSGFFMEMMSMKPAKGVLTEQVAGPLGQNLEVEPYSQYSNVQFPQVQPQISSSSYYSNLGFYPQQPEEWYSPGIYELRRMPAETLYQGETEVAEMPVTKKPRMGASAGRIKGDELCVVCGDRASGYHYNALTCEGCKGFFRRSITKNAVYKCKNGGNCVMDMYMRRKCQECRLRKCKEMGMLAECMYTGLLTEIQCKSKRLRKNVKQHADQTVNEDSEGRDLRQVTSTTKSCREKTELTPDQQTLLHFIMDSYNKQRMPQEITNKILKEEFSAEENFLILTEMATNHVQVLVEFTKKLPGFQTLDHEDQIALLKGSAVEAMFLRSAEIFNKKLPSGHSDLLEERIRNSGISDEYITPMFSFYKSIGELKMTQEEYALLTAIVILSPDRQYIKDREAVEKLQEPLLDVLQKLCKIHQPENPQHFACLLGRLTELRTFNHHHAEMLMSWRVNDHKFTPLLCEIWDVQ

[9] = molecular target: T3, Vitamin D3 receptor (Homo sapiens) (UniProt P11473); experiment: Agonist activity at VDR (unknown origin)
T3 sequence (whole entry): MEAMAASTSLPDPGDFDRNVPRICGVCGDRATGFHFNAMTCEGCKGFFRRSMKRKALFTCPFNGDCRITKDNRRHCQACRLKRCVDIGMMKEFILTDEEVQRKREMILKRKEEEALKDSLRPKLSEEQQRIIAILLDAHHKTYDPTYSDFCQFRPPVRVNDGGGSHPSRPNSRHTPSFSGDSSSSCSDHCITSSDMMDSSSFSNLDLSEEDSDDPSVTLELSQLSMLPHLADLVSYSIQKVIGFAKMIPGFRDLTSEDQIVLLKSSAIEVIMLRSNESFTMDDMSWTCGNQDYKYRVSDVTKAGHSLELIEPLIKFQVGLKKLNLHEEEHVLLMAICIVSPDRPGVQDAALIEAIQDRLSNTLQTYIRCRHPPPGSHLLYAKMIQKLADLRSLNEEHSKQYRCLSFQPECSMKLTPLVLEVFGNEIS

[10] = system: Clostridioides difficile; experiment: Inhibition of TCA-induced Clostridioides difficile RPRE2 spore germination at 50 uM measured once every minute for 20 mins by microplate reader analysis; format: functional; method in brief: as §1

Row | Compound | EC50 [1] | dose excreted at 24 h [2] | AUC at 2 h [3] | further results
1 | CO[C@@H]1C[C@@H]2C[C@H](O)CC[C@]2(C)[C@H]2CC[C@]3(C)[C@@H]([C@H](C)CCC(=O)N(CCCNC(=O)[C@H](O)[C@@H](O)[C@H](O)[C@H](O)CO)CCCNC(=O)[C@H](O)[C@@H](O)[C@H](O)[C@H](O)CO)CC[C@H]3[C@H]12 | 567 nM | – | – | –
2 | CO[C@@H]1CC[C@@]2(C)[C@@H](C1)C[C@H](O)[C@@H]1[C@@H]2CC[C@]2(C)[C@@H]([C@H](C)CCC(=O)N3CCCC3)CC[C@@H]12 | – | 3% | 29600 ng·h/mL | –
3 | CO[C@@H]1C[C@@H]2C[C@H](O)CC[C@]2(C)[C@H]2CC[C@]3(C)[C@@H]([C@H](C)CCC(=O)N(C)C[C@H](O)[C@@H](O)[C@H](O)[C@H](O)CO)CC[C@H]3[C@H]12 | 62.3 nM | 39.7% | 1250 ng·h/mL | inhibition [4]: inactive
4 | CO[C@@H]1CC[C@@]2(C)[C@@H](C1)C[C@@H](O)[C@@H]1[C@@H]2CC[C@]2(C)[C@@H]([C@H](C)CCc3nnn[n-]3)CC[C@@H]12.[Na+] | – | 7.7% | 37700 ng·h/mL | –
5 | Cc1nnc(CC[C@@H](C)[C@H]2CC[C@H]3[C@@H]4[C@H](O)C[C@@H]5C[C@H](O)CC[C@]5(C)[C@H]4CC[C@]23C)o1 | – | 0.5% | 45800 ng·h/mL | Papp A→B [5]: 2.6 ×10⁻⁶ cm/s; Papp B→A [6]: 1.5 ×10⁻⁶ cm/s
6 | CO[C@@H]1C[C@@H]2C[C@H](O)CC[C@]2(C)[C@H]2CC[C@]3(C)[C@@H]([C@H](C)CCc4nnc(C)o4)CC[C@H]3[C@H]12 | – | 7.1% | 25700 ng·h/mL | Papp A→B [5]: 0.27 ×10⁻⁶ cm/s; Papp B→A [6]: 0.12 ×10⁻⁶ cm/s; Activity [7]: Non-Toxic; Activity [8]: inactive; Activity [9]: inactive
7 | CO[C@@H]1C[C@@H]2C[C@H](O)CC[C@]2(C)[C@H]2CC[C@]3(C)[C@@H]([C@H](C)CCC(=O)NC[C@H](O)[C@@H](O)[C@H](O)[C@H](O)CO)CC[C@H]3[C@H]12 | 33.3 nM | 11.7% | 1520 ng·h/mL | inhibition [4]: inactive
8 | CO[C@@H]1CC[C@@]2(C)[C@@H](C1)C[C@@H](O)[C@@H]1[C@@H]2CC[C@]2(C)[C@@H]([C@H](C)CCc3nn[nH]n3)CC[C@@H]12 | – | – | – | inhibition [10]: Active
9 | CO[C@@H]1C[C@@H]2C[C@H](O)CC[C@]2(C)[C@H]2CC[C@]3(C)[C@@H]([C@H](C)CCC(=O)O)CC[C@H]3[C@H]12 | 76.8 nM | – | – | –
10 | CO[C@@H]1CC[C@@]2(C)[C@@H](C1)C[C@@H](OS(=O)(=O)[O-])[C@@H]1[C@@H]2CC[C@]2(C)[C@@H]([C@H](C)CCc3nnn[n-]3)CC[C@@H]12.[Na+].[Na+] | – | 89.1% | 4840 ng·h/mL | inhibition [10]: Active
11 | CO[C@@H]1CC[C@@]2(C)[C@@H](C1)C[C@H](OS(=O)(=O)[O-])[C@@H]1[C@@H]2CC[C@]2(C)[C@@H]([C@H](C)CCC(=O)N3CCCC3)CC[C@@H]12.[Na+] | – | 29.1% | 14300 ng·h/mL | inhibition [10]: Active
